EP2 modulator: EP2 receptor modulators, cAMP readout, primary screen, cell-based, HTRF cAMP, PGE2 stimulation | EP2-expressing cells, cAMP HTRF FRET, PGE2 co-stimulation | induction, % at 25 µM | actives 0.83% (n = 260,000) | AID 940, 2007 | Prostaglandin E2 receptor EP2 subtype (Homo sapiens), P43116;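 active means compounds whose cAMP rise, as percent of the full-agonist control response, exceeds 60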;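 further: rat C6 glioma line stably carrying human EP2 under a CMV promoter; the protocol text gives 20 µM as final concentration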
Target sequence (P43116 whole entry, looked up): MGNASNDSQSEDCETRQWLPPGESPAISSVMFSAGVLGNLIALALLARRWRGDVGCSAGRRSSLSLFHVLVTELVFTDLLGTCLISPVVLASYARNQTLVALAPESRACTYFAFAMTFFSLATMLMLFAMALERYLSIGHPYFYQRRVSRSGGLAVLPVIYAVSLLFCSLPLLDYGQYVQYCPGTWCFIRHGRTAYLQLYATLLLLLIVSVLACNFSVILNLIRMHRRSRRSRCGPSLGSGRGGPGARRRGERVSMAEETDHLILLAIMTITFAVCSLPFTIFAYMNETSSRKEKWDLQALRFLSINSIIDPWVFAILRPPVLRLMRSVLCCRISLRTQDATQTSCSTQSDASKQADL
MC4R antagonist: MC4R antagonists of cAMP signaling, primary screen, cell-based, TR-FRET, antagonist arm of biased-ligand search | Melanocortin receptor 4 (Homo sapiens), P32245 | MC4R-expressing cells, MTII-stimulated cAMP, LANCE TR-FRET | inhibition, % at 6.5 µM | actives 0.48% (n = 360,000) | AID 540295, 2011;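 active means inhibition above its plate's cutoff, the mean of tested wells on that plate plus 3 SD, cut at about 29% in these data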
Target sequence (P32245 whole entry, looked up): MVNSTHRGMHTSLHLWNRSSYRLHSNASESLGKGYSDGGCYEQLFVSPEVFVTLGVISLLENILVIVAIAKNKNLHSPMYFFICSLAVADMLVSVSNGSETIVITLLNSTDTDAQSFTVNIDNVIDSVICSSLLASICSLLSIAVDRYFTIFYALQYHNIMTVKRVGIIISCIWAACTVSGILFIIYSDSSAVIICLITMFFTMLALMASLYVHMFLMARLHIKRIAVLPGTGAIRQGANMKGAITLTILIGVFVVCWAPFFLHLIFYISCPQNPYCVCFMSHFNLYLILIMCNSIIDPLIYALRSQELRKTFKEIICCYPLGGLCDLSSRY
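Test system: U2OS cells stably expressing human melanocortin 4 receptor (MC4R); also added: Melanotan II challenge; compound: 6.5 µM single dose; timing: 30-min compound preincubation, 1-h Melanotan II challenge, 1-h detection, room temperature; signal: Eu-cAMP/anti-cAMP TR-FRET, emission 671 nm; repeats: one well per compound, no replicates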
EP2 antag: human EP2 receptor antagonists, primary screen, TR-FRET cAMP, C6 glioma cells. actives 0.52% (n = 260,000). inhibition, % at 25 µM. C6 glioma cells expressing human EP2; cells stimulated with saturating PGE2. Prostaglandin E2 receptor EP2 subtype (Homo sapiens), P43116;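 active means percent inhibition above 40 after rounding to a whole number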;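 further: rat C6 glioma host cells with rolipram phosphodiesterase inhibitor present; the protocol text gives 20 µM as final concentration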
T cell modulator: modulators of CD8 T cell-vesicle binding, primary screen, mouse 2C CD8+ T cells, flow cytometry | response (vesicle binding), % at 7 µM | 2C CD8+ T cell-vesicle binding; active compounds read low | actives 0.068% (n = 330,000);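 active means response, share of CD8 T cells binding vesicles, and their 90th percentile fluorescence all below set limits, cut at about 80% in these data, passing the limit was not always enough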;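 further: values below 100% mean blocked vesicle binding to the CD8+ T cells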
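Material: 2C TCR transgenic mouse naive CD8+ T cells, MACS-purified. Also added: QL9-charged Drosophila Ld/ICAM-1/B7-1 vesicles. Timing: binding 1.5 h at 37 °C. Measured by: high-throughput flow cytometry with anti-B7-1 and anti-CD8 staining. Read-out: percent CD8+ FL2 mean versus row control. Controls: Unloaded micro-vesicles (low), QL9 vesicles with 0.7% DMSO (high).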
MC4R barr agon: MC4R agonists recruiting beta-arrestin, primary screen, cell-based, luminescence, agonist arm of biased-ligand search. Melanocortin receptor 4 (Homo sapiens), P32245. U2OS MC4R beta-arrestin complementation; percent of melanotan II response, DMSO zero. activation, % at 8.9 µM. actives 0.98% (n = 360,000). AID 540308, 2011;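 active means activation above a per-plate cutoff, the mean activation of sample wells on that plate plus 3 SD, cut at about 8% in these data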
Granule exo inh: LAMP-1 surface exposure blockers, TALL-104 cells – cell-based, flow cytometry, MLPCN library, primary screen. inhibition, % at 10 µM. AID 651702, 2012. actives 0.66% (n = 360,000). TALL-104 LAMP-1 surface exposure; cells stimulated with thapsigargin and PMA;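 active means inhibition above about 55%, limit read from the data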
U2OS cAMP counter: nonselective cAMP signaling inhibitors, parental cells, counter-screen for MC4R biased antagonist project, cell-based, TR-FRET, U2OS, forskolin, triplicate. shares compounds with MC4R antagonist. LANCE TR-FRET. inhibition, % at 6.5 µM. actives 26% (n = 1,600). AID 602193, 2012;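 active means mean inhibition over triplicates above the low-control well mean plus 3 SD, set per campaign, cut at about 13% in these data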;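 further: signal is single emission at 671 nm which falls as cellular cAMP rises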
MC4R cAMP antag: MC4R cAMP antagonists, retest, confirmation, cell-based, TR-FRET | shares compounds with MC4R antagonist | MC4R-expressing cells, MTII-stimulated cAMP | inhibition, % at 6.5 µM | actives 27% (n = 1,600) | AID 602195, 2012; in the data active means inhibition above about 29%
Large screens that a line does not name were inactive (follow-up assays come after a bar, where shown); ! = a repeat was not active. Only some compounds are listed: those with a hit (about 2.6% of all), similar ones and a draw of the others.

COc1ccc(C2=NOC3(CC(=O)N(c4ccc(F)cc4)C3=O)C2)cc1 (stereo not drawn)	MC4R antagonist 29 | U2OS cAMP counter inactive | MC4R cAMP antag inactive
COc1ccc(C(OC(=O)c2cccs2)C(=O)NCC2CCCO2)cc1 (stereo not drawn)	none
Cc1cccc(NC(=O)CC2c3ccccc3Oc3ccccc32)c1	none
COC(=O)CCCCCN1C(=O)NC(c2ccccc2)C(C(=O)OCc2ccccc2)=C1C (stereo not drawn)	none (no result: T cell modulator)
COc1ccc(/C=C/C(=O)c2ccc([N+](=O)[O-])o2)cc1	MC4R antagonist 30 (no result: EP2 modulator, EP2 antag) | U2OS cAMP counter inactive | MC4R cAMP antag inactive
Cc1ccc(NC(=O)c2ccccc2[N+](=O)[O-])nc1	MC4R antagonist 38 | U2OS cAMP counter inactive | MC4R cAMP antag inactive
O=C(CN1CCOCC1)Nc1sc2c(c1C(=O)c1ccccc1)CCC2	none (no result: MC4R antagonist, T cell modulator, MC4R barr agon, Granule exo inh)
O=C(CN1CCN(Cc2ccccc2F)C1=O)NC1CCCC1	MC4R antagonist 29 | U2OS cAMP counter inactive | MC4R cAMP antag inactive
O=C(CCC(=O)c1ccc(F)cc1)OC1CCOC1=O (stereo not drawn)	MC4R antagonist 33 | U2OS cAMP counter 21 | MC4R cAMP antag 37
CCOC(=O)C1=C(C)N=C2c3ccccc3C(=O)C2C1c1ccc(Cl)cc1 (stereo not drawn)	none
COc1cc(/C=C/C(=O)O)cc(S(=O)(=O)Nc2cc(Cl)c(Cl)cc2Cl)c1OC	none
COc1ccc(-c2noc(CCC(=O)NCCc3cccc(C)c3)n2)cc1	MC4R antagonist 29 | U2OS cAMP counter inactive | MC4R cAMP antag inactive
O=C(CSc1ccccn1)C12CC3CC(CC(C3)C1)C2	MC4R antagonist 31.5 | U2OS cAMP counter inactive | MC4R cAMP antag inactive
O=c1c2c(-c3cccs3)csc2[nH]c(=S)n1-c1ccccc1	MC4R antagonist 31, EP2 antag 66 | U2OS cAMP counter 18 | MC4R cAMP antag 33
COC(=O)C/C=N/N=C1/NC(=O)/C(=C/C(=O)O)S1	none
COc1ccc(NC(=S)N(CCCN2CCC(C)CC2)Cc2cccs2)cc1Cl	none
O=C(Nc1nccs1)c1cc2cc(Cl)ccc2oc1=O	MC4R antagonist 33 | U2OS cAMP counter inactive | MC4R cAMP antag inactive
O=[N+]([O-])c1cc(S(=O)(=O)Oc2ccccc2)ccc1Cl	MC4R antagonist 30, Granule exo inh 80 (no result: EP2 modulator, EP2 antag, T cell modulator) | U2OS cAMP counter 35 | MC4R cAMP antag inactive
CCc1ccc(-c2nc3ccc(Br)cc3c(C(=O)O)c2C)s1	MC4R antagonist 133 (no result: EP2 modulator, EP2 antag) | U2OS cAMP counter 102 | MC4R cAMP antag 182
O=C(CN(Cc1ccco1)Cc1ccco1)Nc1cc(S(=O)(=O)N2CCCCC2)ccc1Cl	MC4R antagonist 29 (no result: EP2 modulator, EP2 antag) | U2OS cAMP counter inactive | MC4R cAMP antag inactive
CC1(C)CC(=O)C(C=NCCN2CCN(C3CC(=O)N(c4ccc(Br)cc4)C3=O)CC2)=C(O)C1 (stereo not drawn)	MC4R antagonist 33 | U2OS cAMP counter inactive | MC4R cAMP antag inactive
O=C(CN1C(=O)c2cccc3cccc1c23)NCc1ccccn1	none
CC(C)C(=O)N1CCN(c2ccccc2NC(=O)c2ccc(C#N)cc2F)CC1	none
COCCCC1CCN(C(=O)C2CCC(=O)N(CCc3ccccc3)C2)CC1 (stereo not drawn)	none (no result: EP2 modulator, EP2 antag)
CCCCNc1c(-c2ccc(OC)c(SC3CCCCC3)c2)nc2cc(C)ccn12	none (no result: EP2 modulator, EP2 antag)
CCCCNc1c(-c2ccc(OC)c(SC3CCCCC3)c2)nc2cnccn12	MC4R antagonist 32 (no result: EP2 modulator, EP2 antag) | U2OS cAMP counter inactive | MC4R cAMP antag inactive
CCOC(=O)CSc1ccc(-c2nc3cc(C)c(C)cc3[nH]2)cn1	MC4R antagonist 34, EP2 antag 57! | U2OS cAMP counter inactive | MC4R cAMP antag inactive
COC(C[C@H](O)[C@@H](C)[C@@H](O)COCc1ccccc1)OC	none (no result: T cell modulator)
Cc1ccc(NC(=O)CN2C(=O)COc3ccc(S(=O)(=O)N4CCCC4)cc32)c(C)c1	none (no result: EP2 modulator, EP2 antag)
COc1ccc(S(=O)(=O)N(Cc2cccs2)Cc2cc3cc4c(cc3[nH]c2=O)OCCO4)cc1	none (no result: MC4R antagonist, T cell modulator, MC4R barr agon, Granule exo inh)
COc1cc(/C=C2\C(=N)N3N=C(S(C)(=O)=O)SC3=NC2=O)ccc1OCCOc1ccc(C)cc1	MC4R antagonist 34 (no result: EP2 modulator, EP2 antag) | U2OS cAMP counter inactive | MC4R cAMP antag inactive
N#Cc1ccc(-c2cccs2)nc1SCc1cccnc1	none
COc1ccc(/C=N/NC(=O)CCn2c3ccccc3c3ccccc32)cc1OC	MC4R antagonist 29 | U2OS cAMP counter inactive | MC4R cAMP antag inactive
Cc1oc(S(=O)(=O)N2CCCC2)cc1C(=O)Nc1ccccc1	none
O=C(NCC(c1cccs1)N1CCOCC1)c1ccccc1NS(=O)(=O)c1ccc(Cl)c([N+](=O)[O-])c1 (stereo not drawn)	MC4R antagonist 29 | U2OS cAMP counter inactive | MC4R cAMP antag inactive
O=C(/C=C/c1cn(-c2ccccc2)nc1-c1ccccc1)Nc1ccc(C(=O)O)cc1	none
CN(C(=O)COC(=O)c1ccc(Cl)cc1N)C1CCCCC1	none
O=C(COC(=O)[C@@H]1CCCN1S(=O)(=O)c1ccc(Cl)cc1)NC12CC3CC(CC(C3)C1)C2	MC4R antagonist 32, EP2 antag 68 | U2OS cAMP counter 14 | MC4R cAMP antag 34
CCOCCOC(=O)c1ccc(-n2cnc(C)n2)nc1	none
O=C(NCCCCCCNC(=O)N1CCCCCC1)N1CCCCCC1	MC4R antagonist 30 | U2OS cAMP counter inactive | MC4R cAMP antag inactive
O=C(O)c1ccccc1-c1c2cc(I)c(=O)c(I)c-2oc2c(I)c(O)c(I)cc12	MC4R antagonist active (no result: EP2 modulator, EP2 antag) | U2OS cAMP counter 105 | MC4R cAMP antag 164
Cc1ccc(C(=O)O)cc1NC(=O)Nc1ccc2c(c1)OCO2	MC4R antagonist 30 | U2OS cAMP counter inactive | MC4R cAMP antag inactive
